Results reported in ChEMBL document CHEMBL4334488 (J Med Chem, 2019).

Key:
Histamine H3 receptor [1] = molecular target: T1, Histamine H3 receptor (Homo sapiens, UniProt Q9Y5N1); experiment: Displacement of 3 nM [3H]Nalpha-methylhistamine from human H3R expressed in Sf9 cell membranes co-expressing Gia2 and beta1gamma2 by competition binding assay
Summary of the method: (§1)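 Competition binding on Sf9 membranes in 100 μL with 0.2% BSA. Membrane protein: 5−25 μg (H4R), 24−35 μg (H3R), 15 μg (H2R), 23 μg (H1R). Normalized total binding was plotted against log competitor. Two to four independent experiments, each in triplicate.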

Histamine H1 receptor = Histamine H1 receptor (Homo sapiens, UniProt P35367); experiment: Displacement of 5 nM [3H-pyrilamine from human H1R expressed in Sf9 cell membranes co-expressing RGS4 by competition binding assay; summary of the method: as §1
[2] = Chemical stability in PBS buffer at pH 7.4 at 200 uM at 23 degC measured over 24 hrs by RP-HPLC analysis; type: physicochemical; conditions: pH 7.4, 24 h
Summary of the method: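 Compounds diluted to 200 μM in PBS pH 7.4 from a 10 mM DMSO stock, incubated at 23 °C for 24 h, and analysed by RP-HPLC with detection at 220 nm.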

Histamine H4 receptor [3] = molecular target: T2, Histamine H4 receptor (Homo sapiens, UniProt Q9H3N8); experiment: Agonist activity at human H4R by [35S]-GTPgammaS-binding assay; type: functional
Histamine H4 receptor [4] = molecular target: T3, Histamine H4 receptor (Mus musculus, UniProt Q91ZY2); experiment: Agonist activity at mouse H4R by [35S]-GTPgammaS-binding assay; type: functional
T3 sequence (Q91ZY2 whole entry): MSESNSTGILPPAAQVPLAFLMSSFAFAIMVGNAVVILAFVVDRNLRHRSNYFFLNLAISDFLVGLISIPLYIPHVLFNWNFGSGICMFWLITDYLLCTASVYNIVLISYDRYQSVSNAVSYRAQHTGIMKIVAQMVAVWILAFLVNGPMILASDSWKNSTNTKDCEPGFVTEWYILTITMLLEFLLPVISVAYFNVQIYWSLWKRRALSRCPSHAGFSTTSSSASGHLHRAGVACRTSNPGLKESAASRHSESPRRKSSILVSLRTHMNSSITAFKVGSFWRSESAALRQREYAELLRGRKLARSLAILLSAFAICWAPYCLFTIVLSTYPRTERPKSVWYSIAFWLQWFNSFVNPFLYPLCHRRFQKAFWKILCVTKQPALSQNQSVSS

Histamine H3 receptor [5] = molecular target: T1, Histamine H3 receptor; experiment: Displacement of 2 nM [3H]UR-PI294 from human H3R expressed in Sf9 cell membranes co-expressing Gia2 and beta1gamma2 by competition binding assay
Summary of the method: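 Competition binding on Sf9 membranes in 100 μL with 0.2% BSA. Membrane protein: 5−25 μg (H4R), 24−35 μg (H3R), 15 μg (H2R), 23 μg (H1R). […] Normalized total binding was plotted against log competitor. Two to four independent experiments, each in triplicate.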

Histamine H4 receptor [6] = molecular target: T2, Histamine H4 receptor; experiment: Displacement of 40 nM [3H]-histamine from human H4R expressed in Sf9 cell membranes co-expressing Gia2 and beta1gamma2 by competition binding assay; summary of the method: as §1
Histamine H2 receptor = Histamine H2 receptor (Homo sapiens, UniProt P25021); experiment: Displacement of 20 nM [3H]UR-DE257 from human H2R expressed in Sf9 cell membranes co-expressing GsalphaS by competition binding assay; summary of the method: as §1
Homo sapiens [7] = species on record: Homo sapiens; experiment: Selectivity index, ratio of Ki for displacement of 2 nM [3H]UR-PI294 from human H3R expressed in Sf9 cell membranes co-expressing Gia2 and beta1gamma2 by competition binding assay to Ki for displacement of 40 nM [3H]-histamine from human H4R expressed in Sf9 cell membranes co-expressing Gia2 and beta1gamma2 by competition binding assay
Homo sapiens [8] = species on record: Homo sapiens; experiment: Selectivity index, ratio of Ki for [3H]UR-DE257 from human H2R expressed in Sf9 cell membranes co-expressing GsalphaS by competition binding assay to Ki for displacement of 40 nM [3H]-histamine from human H4R expressed in Sf9 cell membranes co-expressing Gia2 and beta1gamma2 by competition binding assay
Histamine H4 receptor [9] = molecular target: T2, Histamine H4 receptor
[10] = molecular target: T4, Histamine H4 receptor (Mus musculus) (UniProt Q91ZY2)
T4 sequence (whole entry): T3 sequence (Q91ZY2 whole entry)

[11] = molecular target: Histamine H4 receptor (Rattus norvegicus) (UniProt Q91ZY1)
[12] = Chemical stability in EtOH/H2O (70:30) at -20 degC measured over 11 months; type: physicochemical; conditions: 8035.5 h
Summary of the method: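 Radioligand stored in EtOH/H2O 70:30 at −20 °C. Radiochemical purity was checked by HPLC with UV and radiometric detection after spiking with the unlabeled compound, 4 days after synthesis and again after 11 months.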

Histamine H4 receptor [13] = molecular target: T2, Histamine H4 receptor; experiment: Binding affinity to human H4R

T2 sequence (Q9H3N8 whole entry): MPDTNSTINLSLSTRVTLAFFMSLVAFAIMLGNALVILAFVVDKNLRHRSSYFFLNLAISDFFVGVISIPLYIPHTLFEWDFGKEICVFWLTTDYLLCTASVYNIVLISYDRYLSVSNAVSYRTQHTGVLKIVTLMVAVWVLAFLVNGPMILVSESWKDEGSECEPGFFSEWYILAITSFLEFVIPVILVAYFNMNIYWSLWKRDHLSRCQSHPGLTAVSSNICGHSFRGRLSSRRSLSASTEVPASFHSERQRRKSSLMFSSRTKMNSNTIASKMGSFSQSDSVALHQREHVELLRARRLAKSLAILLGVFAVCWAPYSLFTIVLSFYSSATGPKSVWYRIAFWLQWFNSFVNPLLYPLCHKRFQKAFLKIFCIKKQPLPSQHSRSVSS
T1 sequence (Q9Y5N1 whole entry): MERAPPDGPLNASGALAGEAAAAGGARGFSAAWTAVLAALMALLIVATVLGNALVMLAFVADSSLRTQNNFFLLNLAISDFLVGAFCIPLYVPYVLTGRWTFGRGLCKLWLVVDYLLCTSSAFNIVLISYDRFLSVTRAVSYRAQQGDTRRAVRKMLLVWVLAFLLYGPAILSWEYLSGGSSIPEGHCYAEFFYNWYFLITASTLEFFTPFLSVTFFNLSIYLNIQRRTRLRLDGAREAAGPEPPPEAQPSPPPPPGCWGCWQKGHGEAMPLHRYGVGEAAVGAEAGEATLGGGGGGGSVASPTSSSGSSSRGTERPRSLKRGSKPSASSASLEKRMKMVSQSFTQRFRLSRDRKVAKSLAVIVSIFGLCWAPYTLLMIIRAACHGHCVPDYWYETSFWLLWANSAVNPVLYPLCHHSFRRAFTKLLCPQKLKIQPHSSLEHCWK
Sequence of Histamine H1 receptor (P35367 whole entry, looked up): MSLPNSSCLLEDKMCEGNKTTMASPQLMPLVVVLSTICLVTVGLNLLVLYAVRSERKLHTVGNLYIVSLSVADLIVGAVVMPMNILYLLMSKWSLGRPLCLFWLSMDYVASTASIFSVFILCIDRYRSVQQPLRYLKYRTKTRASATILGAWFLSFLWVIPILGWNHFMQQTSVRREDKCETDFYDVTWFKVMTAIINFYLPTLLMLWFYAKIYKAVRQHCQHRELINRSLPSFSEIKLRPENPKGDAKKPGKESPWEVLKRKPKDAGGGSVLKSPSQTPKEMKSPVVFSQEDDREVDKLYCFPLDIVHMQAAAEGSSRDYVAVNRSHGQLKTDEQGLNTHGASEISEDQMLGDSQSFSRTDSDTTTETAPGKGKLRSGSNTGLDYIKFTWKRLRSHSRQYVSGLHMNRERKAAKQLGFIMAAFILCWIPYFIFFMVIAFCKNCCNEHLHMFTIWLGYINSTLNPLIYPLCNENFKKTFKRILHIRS
Sequence of Histamine H4 receptor (Rattus norvegicus) (Q91ZY1 whole entry): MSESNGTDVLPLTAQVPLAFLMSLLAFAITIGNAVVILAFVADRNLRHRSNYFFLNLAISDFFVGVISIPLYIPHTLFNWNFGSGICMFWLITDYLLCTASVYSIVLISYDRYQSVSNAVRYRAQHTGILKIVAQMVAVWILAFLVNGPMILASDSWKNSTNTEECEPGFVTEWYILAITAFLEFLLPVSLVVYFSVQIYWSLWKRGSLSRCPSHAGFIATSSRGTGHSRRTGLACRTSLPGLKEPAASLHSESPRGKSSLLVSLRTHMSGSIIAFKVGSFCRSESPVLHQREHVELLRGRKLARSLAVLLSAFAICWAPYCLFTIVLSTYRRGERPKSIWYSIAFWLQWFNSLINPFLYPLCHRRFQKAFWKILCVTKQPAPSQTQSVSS
Sequence of Histamine H2 receptor (P25021 whole entry): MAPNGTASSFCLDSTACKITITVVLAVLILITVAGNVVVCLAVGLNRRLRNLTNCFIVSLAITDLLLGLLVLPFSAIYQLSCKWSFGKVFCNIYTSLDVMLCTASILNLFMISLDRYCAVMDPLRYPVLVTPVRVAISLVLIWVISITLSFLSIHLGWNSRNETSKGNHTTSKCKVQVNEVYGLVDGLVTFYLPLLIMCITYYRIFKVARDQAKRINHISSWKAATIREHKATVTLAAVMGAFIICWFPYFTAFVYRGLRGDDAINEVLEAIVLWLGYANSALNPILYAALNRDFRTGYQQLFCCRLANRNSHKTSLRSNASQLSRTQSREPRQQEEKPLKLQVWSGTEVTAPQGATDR

SMILES	Ki (Histamine H3 receptor [1]) [nM]	Ki (Histamine H1 receptor) [nM]	Ki (Histamine H3 receptor [5]) [nM]	other results
CN1CCN(c2ccnc(NCC(C)(C)C)n2)CC1	5500			
CC(C)(C)CNc1nccc(N2CCN(C(=N)N)CC2)n1	6030	> 1000		
CC(C)(C)CNc1nccc(NCCN)n1	692	> 1000		
CN1CCCN(c2ccnc(NCC(C)(C)C)n2)CC1.O=C(O)C(F)(F)F.O=C(O)C(F)(F)F	2400	> 10000		Stability [2]: Stable
CC(C)(C)CNc1nccc(N2CC[C@@H](N)C2)n1	13.8			
NC(=NCc1ccc(Cl)cc1)SCCCc1cnc[nH]1 [CLOBENPROPIT]				EC50 (Histamine H4 receptor [3]): 22.4 nM; EC50 (Histamine H4 receptor [4]): 851 nM
CC(C)(C)CNc1nccc(NCCc2c[nH]cn2)n1			9.55	Ki (Histamine H4 receptor [6]): 204 nM
CC(C)(C)CNc1nccc(NCCCc2c[nH]cn2)n1			9.33	
CC(C)(C)CNc1nccc(NC2CCNCC2)n1	3470	> 10000	3470	Ki (Histamine H2 receptor): > 10000 nM; Ki (Histamine H4 receptor [6]): 1910 nM; Ratio Ki (Homo sapiens [7]): 1.6; Ratio Ki (Homo sapiens [8]): > 4.7
S=C(NC1CCCCC1)N1CCC(c2cnc[nH]2)CC1				pKb (Histamine H4 receptor [9]): 6.83; pKb [10]: 7.12; pKb [11]: 6.44
CC(C)(C)CNc1nccc(N2CCNCC2)n1	> 10000			
CC(C)(C)CNc1nccc(N2CC[C@@H](NC(=N)N)C2)n1.O=C(O)C(F)(F)F.O=C(O)C(F)(F)F	1120	> 10000		Stability [2]: Stable
CN(C)[C@@H]1CCN(c2ccnc(NCC(C)(C)C)n2)C1.O=C(O)C(F)(F)F.O=C(O)C(F)(F)F		> 10000		Stability [2]: Stable
CC(C)(C)CNc1nccc(NCCCN)n1	5620	> 10000	5620	
CC(C)(C)CNc1nccc(N2CCc3nc[nH]c3C2)n1.O=C(O)C(F)(F)F.O=C(O)C(F)(F)F	3.31			Stability [2]: Stable
CC(C)(C)CNc1nccc(N2CCN(CCN)CC2)n1	> 10000			
CCC(=O)N[C@@H]1CCN(c2ccnc(NCC(C)(C)C)n2)C1	3020		3020	
CC(C)(C)CNc1nccc(N2CCCNCC2)n1			537	
O=C(O)C(F)(F)F.O=C(O)C(F)(F)F.[3H]C([3H])([3H])N(C)[C@@H]1CCN(c2ccnc(NCC(C)(C)C)n2)C1				Stability [12]: Stable
CC(C)(C)CNc1nccc(N2CCCN(C(=N)N)CC2)n1	> 10000			
CC(C)(C)CNc1nccc(NC2CCNC2)n1 (stereo not given)	204	> 10000	204	
CN[C@@H]1CCN(c2ccnc(NCC(C)(C)C)n2)C1	27.5		27.5	
N=C(NCc1ccc(Cl)cc1)SCCCc1c[nH]cn1				pKb [11]: 6.28
Cc1[nH]cnc1CSCCNc1ccnc(NCC(C)(C)C)n1	> 10000	> 1000		
NC(=NCCc1ccc(I)cc1)SCCCc1cnc[nH]1 [IODOPHENPROPIT]				Ki (Histamine H4 receptor [13]): 12.6 nM
